Each structure is given as a SMILES string.

The assay concerns Vaccinia virus. Briefly: Antiviral activity against Vaccinia virus Lederle infected in HELF cells assessed as inhibition of virus-induced cytopathogenicity. The class given is functional, organism-based. The note with it: Orthopoxvirus vaccinia. In short, it runs like this: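 Confluent human embryonic lung fibroblast monolayers in 96-well plates were infected with 100 CCID50 of virus or, for VZV, 20 PFU, in the presence of varying compound concentrations. For HCMV/VZV-type assays, residual virus was removed after 1–2 h before compound addition. Cytopathicity or plaque formation was scored once complete in untreated infected controls. […] Highest concentration tested was 100 μM.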
(Cytopathic effects are the visible damage that an infection or toxin causes in cultured cells.)
Usually EC50 stands for the concentration at which the effect is half-maximal. Regarding `C#C[C@@]1(O)[C@@H](CO)O[C@@H](n2ccc3c(Cl)ccnc32)[C@@H]1O`, the EC50 is greater than 100 µM.
For `C#C[C@@]1(O)[C@@H](CO)O[C@@H](n2cc(Br)c3c(Cl)ccnc32)[C@@H]1O`, the EC50 is greater than 100 µM.
For `CC[C@@]1(O)[C@@H](CO)O[C@@H](n2cc(Cl)c3c(N)ncnc32)[C@@H]1O` the value was 0.73 µM.
As for `C#C[C@@]1(O)[C@@H](CO)O[C@@H](n2cc(I)c3c(Cl)ccnc32)[C@@H]1O`, the EC50 was greater than 100 µM.
As for `C#C[C@@]1(O)[C@@H](CO)O[C@@H](n2cc(Cl)c3c(Cl)ccnc32)[C@@H]1O`, the EC50 was greater than 100 µM.
In the case of `Nc1nc2c(ncn2COCCO)c(=O)[nH]1` [ACYCLOVIR], the EC50 was greater than 250 µM.
Turning to `Nc1nc2c(ncn2COC(CO)CO)c(=O)[nH]1` [GANCICLOVIR], the EC50 was greater than 100 µM.

These data come from ChEMBL document CHEMBL4270599, “Synthesis of a 3'-C-ethynyl-β-d-ribofuranose purine nucleoside library: Discovery of C7-deazapurine analogs as potent antiproliferative nucleosides” (Eur J Med Chem, 2018).
